Test results as given in ChEMBL document CHEMBL4828732, “Synthesis and biological evaluation of selective survivin inhibitors derived from the MX-106 hydroxyquinoline scaffold” (Eur J Med Chem, 2021).
Active and inactive are the calls of the source. The calls are words filed in the database; no cut-off is given here.

Key:
[1] = Metabolic stability of the compound in mouse liver microsomes assessed as half life at 10 uM incubated for 10 mins in presence of NADPH by UPLC-MS analysis; type: ADME, Microsome
[2] = Metabolic stability of the compound in rat liver microsomes assessed as half life at 10 uM incubated for 10 mins in presence of NADPH by UPLC-MS analysis; type: ADME, Microsome
MDA-MB-435/LCC6MDR1 = experiment: cells; conditions: Homo sapiens, MDA-MB-435, 72 h
[3] = Metabolic stability of the compound in human liver microsomes assessed as clearance at 10 uM incubated for 240 mins in presence of NADPH by UPLC-MS analysis; conditions: 4 h
MDA-MB-453 = experiment: cells; conditions: Homo sapiens, MDA-MB-453, 72 h
A-375 [4] = experiment: cells; conditions: Homo sapiens, A-375, 72 h
[5] = Metabolic stability of the compound in human liver microsomes assessed as half life at 10 uM incubated for 10 mins in presence of NADPH by UPLC-MS analysis; type: ADME, Microsome
[6] = Metabolic stability of the compound in mouse liver microsomes assessed as clearance at 10 uM incubated for 10 mins in presence of NADPH by UPLC-MS analysis; type: ADME, Microsome
[7] = Metabolic stability of the compound in rat liver microsomes assessed as clearance at 10 uM incubated for 10 mins in presence of NADPH by UPLC-MS analysis; type: ADME, Microsome
MDA-MB-435 = experiment: cells; conditions: Homo sapiens, MDA-MB-435, 72 h
SK-BR-3 = experiment: cells; conditions: Homo sapiens, SK-BR-3, 72 h
[8] = Resistance index, ratio of IC50 for antiproliferation activity against human MDA-MB-435/LCC6MDR cells to IC50 for antiproliferation activity against human MDA-MB-435 cells assessed as cell growth inhibition measured after 72 hrs by MTS assay; type: functional
RPMI-7951 = experiment: cells; conditions: Homo sapiens, RPMI-7951, 72 h
OVCAR-3 [9] = experiment: cells; conditions: Homo sapiens, OVCAR-3, 72 h
OVCAR-8 [10] = experiment: cells; conditions: Homo sapiens, OVCAR-8, 72 h
A-375 [11] = experiment: Downregulation of survivin protein expression in human A-375 cells measured after 24 hrs by Westernblot analysis; type: functional, cell-based
How it was run: (§1)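 A375 cells (2 × 10⁶ per 10-cm dish) attached overnight, then treated 24 h in DMEM with 1, 5 or 10 μM. Lysed in RIPA with protease/phosphatase inhibitors; protein measured by Bradford. 50 μg run on SDS-PAGE, transferred to PVDF, blocked in 5% milk, probed overnight at 4°C for survivin, cleaved PARP, cIAP1, XIAP, Livin, with HRP-GAPDH as loading control; ECL detection.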

A-375 [12] = experiment: Induction of apoptosis in human A-375 cells assessed as increase in cleaved PARP level after 24 hrs by Western blot analysis; type: functional, cell-based; how it was run: as §1
A-375 [13] = experiment: Downregulation of survivin protein expression in human A-375 cells at 10 uM measured after 24 hrs by Westernblot analysis; type: functional, cell-based; how it was run: as §1
OVCAR-3 [14] = experiment: Downregulation of survivin protein expression in human OVCAR-3 cells measured after 24 hrs by Westernblot analysis; type: functional, cell-based
How it was run: (§2)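 Ovarian cancer cells treated 24 h at 2 and 4 μM, or vehicle, in serum-free RPMI 1640. Lysed in RIPA with protease inhibitor; 100 μg protein per lane run on 10% SDS-PAGE, transferred to PVDF, blocked in 5% milk. Probed for survivin, MCL1 and GAPDH; HRP secondary with ECL detection.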

OVCAR-8 [15] = experiment: Downregulation of survivin protein expression in human OVCAR-8 cells measured after 24 hrs by Westernblot analysis; type: functional, cell-based; how it was run: as §2
SK-OV-3 = experiment: Downregulation of survivin protein expression in human SK-OV-3 cells measured after 24 hrs by Westernblot analysis; type: functional, cell-based; how it was run: as §2
A-375 [16] = experiment: Antitumor activity against human A-375 cells xenografted in NSG mouse assessed as reduction in tumor weight at 20 mg/kg, ip administrated 3 times a week for 15 days; type: functional; parameters: scale not given: the % may be the effect or the level left; conditions: time 15 day
[17] = Toxicity in NSG mouse xenografted with human A-375 cells assessed as reduction in body weight at 40 mg/kg, ip administrated 3 times a week for 15 days; type: organism-based; conditions: in vivo, 360 h, time 15 day
A-375 [18] = experiment: Antitumor activity against human A-375 cells xenografted in NSG mouse assessed as tumor growth inhibition at 20 to 40 mg/kg, ip administrated 3 times a week for 15 days; type: functional, organism-based; conditions: dose 20-40 mg/kg, time 15.0 day
OVCAR-8 [19] = experiment: Antitumor activity against luciferase-tagged human OVCAR-8 cells xenografted into left side ovarian bursa of NSG mouse assessed as reduction in number of metastatic tumor in kidney at 20 mg/kg, […] by histological analysis; type: functional, organism-based
OVCAR-8 [20] = experiment: Antitumor activity against luciferase-tagged human OVCAR-8 cells xenografted into left side ovarian bursa of NSG mouse assessed as reduction in number of metastatic tumor in intestine at 20 mg/kg, ip administrated 3 times a week for 15 days by histological analysis; type: functional, organism-based; conditions: time 15.0 day
A-375 [21] = experiment: Antitumor activity against human A-375 cells xenografted in NSG mouse assessed as reduction in tumor weight at 40 mg/kg, ip administrated 3 times a week for 15 days; type: functional; parameters: scale not given: the % may be the effect or the level left; conditions: time 15 day
OVCAR-8 [22] = experiment: Antitumor activity against luciferase-tagged human OVCAR-8 cells xenografted into left side ovarian bursa of NSG mouse assessed as reduction in number of metastatic tumor in spleen at 20 mg/kg, […] by histological analysis; type: functional, organism-based
OVCAR-8 [23] = experiment: Antitumor activity against human OVCAR-8 cells xenografted in NSG mouse assessed as tumor weight at 20 mg/kg, ip administrated 3 times a week for 15 days; conditions: time 15 day
OVCAR-8 [24] = experiment: Antitumor activity against luciferase-tagged human OVCAR-8 cells xenografted into left side ovarian bursa of NSG mouse assessed as reduction in number of metastatic tumor at 20 mg/kg, ip administrated 3 times a week for 15 days by histological analysis; conditions: time 15.0 day
[25] = Toxicity in NSG mouse xenografted with human A-375 cells assessed as reduction in body weight at 20 mg/kg, ip administrated 3 times a week for 15 days; type: organism-based; conditions: in vivo, 360 h, time 15 day
[26] = Toxicity in NSG mouse xenografted with human OVCAR-8 cells assessed as reduction in body weight at 20 mg/kg, ip administrated 3 times a week for 15 days; type: organism-based; conditions: in vivo, 360 h, time 15 day
OVCAR-8 [27] = experiment: Antitumor activity against luciferase-tagged human OVCAR-8 cells xenografted into left side ovarian bursa of NSG mouse assessed as reduction in number of metastatic tumor in stomach at 20 mg/kg, ip administrated […] by histological analysis; type: functional, organism-based
A-375 [28] = experiment: Induction of apoptosis in human A-375 cells assessed as increase in cleaved […] level after 24 hrs by Western blot analysis; type: functional, cell-based
OVCAR-8 [29] = conditions: Homo sapiens, dose 20.0 mg/kg, time 15.0 day

t1/2 [1] [h] | t1/2 [2] [h] | IC50 (MDA-MB-435/LCC6MDR1) [nM] | CLH [3] [µL/min/mg] | IC50 (MDA-MB-453) [nM] | IC50 (A-375 [4]) [nM] | t1/2 [5] [h] | CLH [6] [µL/min/mg] | CLH [7] [µL/min/mg] | IC50 (MDA-MB-435) [nM] | IC50 (SK-BR-3) [nM] | IC50 (RPMI-7951) [nM] | IC50 (OVCAR-3 [9]) [nM] | IC50 (OVCAR-8 [10]) [nM] | SMILES | Ratio IC50 [8] | Activity (A-375 [11]) | Activity (A-375 [12]) | Activity (OVCAR-3 [14]) | Activity (OVCAR-8 [15]) | Activity (SK-OV-3) | further results
1.2 | 0.6 | 1000 | 16.3 | 1300 | 600 | 1.4 | 19.9 | 36.7 | 600 | 1500 | 500 |  |  | CC(C)c1ccc(COCc2cc(-c3cncc4ccccc34)c(O)c3ncccc23)cc1 | 1.6 |  |  |  |  |  | 
 | 2.5 | 1400 | 3.2 | 500 | 500 |  | 5.5 | 9.2 | 500 | 800 | 700 | 1300 | 2600 | CC(C)c1ccc(COCc2cc(-c3ccccc3)c(O)c3ncccc23)cc1 | 2.6 |  | Active |  |  |  | Activity (A-375 [13]): inactive
1 | 0.9 | 900 | 10 | 2800 | 600 | 2.3 | 24.3 | 24.8 | 2600 | 2700 | 600 | 800 | 1300 | Oc1c(CN2CCCC2)cc(Cn2ncc(-c3cccc(Br)c3)n2)c2cccnc12 | 0.4 |  |  | Active | Active | Active | 

Continued, compound first:

SMILES | t1/2 [1] [h] | t1/2 [2] [h] | IC50 (MDA-MB-435/LCC6MDR1) [nM] | CLH [3] [µL/min/mg] | IC50 (MDA-MB-453) [nM] | IC50 (A-375 [4]) [nM] | t1/2 [5] [h] | CLH [6] [µL/min/mg] | CLH [7] [µL/min/mg] | IC50 (MDA-MB-435) [nM] | IC50 (SK-BR-3) [nM] | IC50 (RPMI-7951) [nM] | IC50 (OVCAR-3 [9]) [nM] | IC50 (OVCAR-8 [10]) [nM] | Ratio IC50 [8] | Activity (A-375 [11]) | Activity (A-375 [12]) | Activity (OVCAR-3 [14]) | Activity (OVCAR-8 [15]) | Activity (SK-OV-3) | further results
Oc1c(CN2CCCCC2)cc(Cn2ncc(-c3ccc(Br)cc3)n2)c2cccnc12 | 0.7 | 1.3 | 1200 | 17.5 | 1500 | 1000 | 1.3 | 35 | 18 | 2200 | 1900 | 900 | 500 | 1700 | 0.5 |  |  |  |  |  | 
Oc1c(CN2CCCC2)cc(Cn2ncc(-c3ccc(Br)cc3)n2)c2cccnc12 | 0.8 | 1 | 600 | 12 | 3100 | 700 | 1.9 | 27.8 | 22.6 | 3100 | 2700 | 1700 | 1000 | 1700 | 0.2 | Dose-Dependent Effect | Active |  |  |  | 
Oc1c(CN2CCCCC2)cc(Cn2ncc(-c3ccc(C(F)(F)F)cc3)n2)c2cccnc12 |  | 1.6 |  | 15.7 |  |  | 1.5 | 21.6 | 14.2 |  |  |  |  |  |  | Dose-Dependent Effect | Active | Active | Active | Active | Activity (A-375 [16]): 32%; Activity [17]: Non-Toxic; Activity (A-375 [18]): Dose-Dependent Effect; Activity (OVCAR-8 [19]): Active; Activity (OVCAR-8 [20]): inactive; Activity (A-375 [21]): 55%; Activity (OVCAR-8 [22]): Active; tumor weight (OVCAR-8 [23]): 0.11 g; Activity (OVCAR-8 [24]): Active; Activity [25]: Non-Toxic; Activity [26]: Non-Toxic; Activity (OVCAR-8 [27]): Active; Activity (A-375 [28]): Active; inhibition (OVCAR-8 [29]): Active
